Experimental data as given in the RNAGym collection of RNA variant scans (doi:10.1126/science.aae0568).
This sample holds only a part of the variants without activity.

B1: tRNA (parent)
chain: GUUCCGUUGGCGUAAUGGUAACGCGUCUCCCUCCUAAGGAGAAGACUGCGGGUUCGAGUCCCGUACGGAACG

Variants of: B1
Assay: yeast fitness relative to wild type (ratio to wild type); higher = fitter; tRNA-Arg(CCU), competitive growth, 37 C, YPD
In short: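 A pool of Saccharomyces cerevisiae strains, each with a tRNA-Arg(CCU) gene variant at the native genomic locus, was competed in YPD at 37°C for 24 hours across six parallel replicates. The variants had been chemically synthesised at a 3% per-site mutation rate over 69 sites, and gene amplicons before and after competition were read by 100-nucleotide paired-end sequencing. Darwinian fitness relative to wild type rested on changes in genotype frequencies. Genotypes required ≥ 100 starting reads, and estimates < 0.5 were set to 0.5.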

Variant	yeast fitness
GUUCCGUUGGCGUAUUGGUAACGGGUCUCCCUCCUAAGGAGCAGACUGCGGGUUCGAGUCCCGUAAGGAACG	0.59
GUUCCGUUGGCGUAUUGGUAACGAGUCUCCCUCCUAAGGAGAAGACUGCGGGUUCGAGUCCCGUACGGAACG	0.53
GUUCCGUUGGCGUAUUGGUAACGUGUCUCCCUCCUAAGGAGAAGACUGCGGGUUCGAGUCCCGUACGGAACG	0.627
GUUCCGUUGGCGUAUUGGUAACGGGUCUCCCUCCUAAGGAGAAGACUGCGGGUUCGAGUCCCGUACGGAACG	0.647
GUUCCGUUGGCGUAUUGGUAAGGCGUCUCCCUCCUAAGGAGAAGACUCCGGGUUCGAGUCCCCUACGGACCG	≤ 0.5
GUUCCGUUGGCGUAUUGGUAAUGCGUCUCCCUCCUAAGGAGAAGACUGCGGGUUCGUGUCCCGUACGGAACG	≤ 0.5
GUUCCGUUGGCGUAUUGGUAAGGCGUCUCCUUCCUAAGGAGAAGACUGCGGGUUCGAGUCCCGAACGCAUCG	≤ 0.5
GUUCCGUUGGCGUAUUGGUAAGGCGUCUCCCUCCUAAGGAGAAGACUGCGGGUUCGAGUCCCGUACGGUACG	0.608
GUUCCGUUGGCGUAUUGGUAAAAAGUCUCCCUCCUAAGGAGAAGAAUGCGGGUUCGAGUCCCGUACGGAACG	≤ 0.5
GUUCCGUUGGCGUAUUGGUAACGAGUCUGCCUCCUAAGGAGAAGACUGCGGGUUCGAGUCCCGUACGGAACG	≤ 0.5
GUUCCGUUGGCGUAUUGGUAACGCGUCUCCCUCCUAAGGAGAGGACUGCGGGUUCGAGUCCCGUACGGAACG	0.726
GUUCCGUUGGCGUAUUGGUAACGCGUCUCCCUCCUAAGGAGAUGACUGCGGGUUCGAGUCCCGUACGGAACG	0.826
GUUCCGUUGGCGUAUUGGUAACGCGUCUCCCUCCUAAGGAGAAGUCUGCGGGUUCGAGUCCCGUACGCAACG	≤ 0.5
GUUCCGUUGGCGUAUUGGUAACGCGUCUCCCUCCUAAGGAGAAGCCUGUGGGUUCGAGUCCCGUACGGAACG	0.618
GUUCCGUUGGCGUAUUGGUAACGCGUCUCCCUCCUAAGGUGAAGACUGCGGAUUCGAGUCCCGUCCGGAACG	≤ 0.5
GUUCCGUUGGCGUAUUGGUAACGGGUCUCCCUCCUAAGGAGCCGACUGCGGGUUCGAGUCCCGUACGGAACG	≤ 0.5
GUUCCGUUGGCGUAUUGGUAACGGGUCUCCCUCCUAAGGAGAAGACUGCGGGUUCGAGUCCCGUACGAAACG	≤ 0.5
GUUCCGUUGGCGUAUUGGUAACGCGUCUCCCUCCUAAGGAGAAGCCUGCGGGUUUGAGUCCCGUACGGAACG	≤ 0.5
GUUCCGUUGGCGUAUUGGUAACGCGUCUCCCUCCUAAGGAGAAGUCUGCGGGUUCGAGUCCCGUACGCAUCG	≤ 0.5

Variant	yeast fitness
GUUCCGUUGGCGUAUUGGUAAAGCGUCUCCCUCCUAAGGAGAGGACUGCGCGUUCGAGUCCCGUACGGAACG	≤ 0.5
GUUCCGUUGGCGUAUUGGUAAAAAGUCUCCCUCCUAAGGAGAAGACUGCGGGUUCCAGUCCCGUACGGAACG	≤ 0.5
GUUCCGUUGGCGUAUUGGUAACGAAUCUCCCUCCUAAGGAGAAGACCGCGGCUUCGAGUCCCGUACGGAACG	≤ 0.5
GUUCCGUUGGCGUAUUGGUAACGGGUCUCCCACCUAAGGAAAAGACUGCGGGUUCGAGUCCCGUACGGAACG	≤ 0.5
GUUCCGUUGGCGUAUUGGUAACGCGUCUCCCUCCUAAGGAGAAGACUGCGGGUUCGCGUCCCGUUCGGCACG	≤ 0.5
GUUCCGUUGGCGUAUUGGUAAGGCGUCUCCCUCCUAAGGAGAAGACUGCGGGUUCGAGUCCCGUACGGACCG	≤ 0.5
GUUCCGUUGGCGUAUUGGUAACGCGUCUCCCUCCUAAGGAGAUGAGUGCGGGUUCGAGUCACGUACGGAACG	≤ 0.5
GUUCCGUUGGCGUAUUGGUAAAGCGUCUCCCUCCUAAGGAGAAGACUGCGGGUUCGAGUCCCGUACGGAACG	0.738
GUUCCGUUGGCGUAUUGGUAAUGCGUCUCCCUCCUAAGGAGAAGACUGCGGGUUCGAGUCCCGUACGGAACG	0.743
GUUCCGUUGGCGUAUUGGUAAGGCGUCUCCCUCCUAAGGAGAAGACUGCGGGUUCGAGUCCCGUACGGAACG	0.67
GUUCCGUUGGCGUAUUGGUAAUGCGUCUCCCUCCUAAGGAGAACACUGCGGGUUCGAGUCCCGUGCGGAACG	≤ 0.5
GUUCCGUUGGCGUAUUGGUAAGGCGUCUCCUUCCUAAGGAGAAGACUGCGGGUUCGAGUACCGUACGGAACG	≤ 0.5
GUUCCGUUGGCGUAUUGGUAACGCGUCUCCCUCCUAAGGAGCAGACUGCGGGUUCGAGUCCCGUACGGAACG	0.787
GUUCCGUUGGCGUAUUGGUAAUGCGUCUCCCUGCUAAGGAGAAGACUGCAGGUUCGAGUCCCGUACGGAACG	≤ 0.5
GUUCCGUUGGCGUAUUGGUAAAAAGUCUCCCUCCUAAGGAGAAGAAUGCGGGUUCGAGUCCCGUACGGAGCG	≤ 0.5
GUUCCGUUGGCGUAUUGGUAACGCGUCUCCCUCCUAAGGAGAAGACUGCGGGUUCGAGUCCCGUUCGGACCG	≤ 0.5
GUUCCGUUGGCGUAUUGGUAACGGGUCUCCCUCCUAAGGAGAAGACUGCGGGUUCAAGUCCCGUACGGAACG	≤ 0.5
GUUCCGUUGGCGUAUUGGUAAAGCGUCUCCCUCCUAAGGAGAGGACUGCGCGUUCGAGCCCUGUACGUAACG	≤ 0.5
GUUCCGUUGGCGUAUUGGUAACGCGUCUCCCUCCUAAGGAGACGACUACGGGUUCGAGUCCCGUACGCAACG	≤ 0.5
